Active and inactive are the calls of the source.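 How the source made its calls, unless noted: active means viability loss from added drug above about 55%, and viability with drug at most 40%, in both replicates (limit read from the data, passing the limit was not always enough); inconclusive means both conditions met in only one replicate; inactive means neither replicate meets both conditions.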
Columns and labels:
[1] = reducers of endogenous Her2 protein level, primary screen, SKBR3 breast tumor cells, AlphaScreen, ATP viability (AID 461;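 active means Her2 level under about 52% in both replicate screens, with viability over 70% of control, limit read from the data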;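 on Her2 level: lower value means less Her2 protein in the cells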;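 on viability: percent of carrier control wells set as 100% viability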); conditions: 18-24 h, measured here: SKBR3 viability, ATP luminescence, at 10 µM
[2] = molecular target: Receptor tyrosine-protein kinase erbB-2 (Homo sapiens) (UniProt P04626); experiment: as above; conditions: 18-24 h, at 10 µM, stronger effect = lower value
Sequence of Receptor tyrosine-protein kinase erbB-2 (Homo sapiens) (P04626 whole entry, looked up): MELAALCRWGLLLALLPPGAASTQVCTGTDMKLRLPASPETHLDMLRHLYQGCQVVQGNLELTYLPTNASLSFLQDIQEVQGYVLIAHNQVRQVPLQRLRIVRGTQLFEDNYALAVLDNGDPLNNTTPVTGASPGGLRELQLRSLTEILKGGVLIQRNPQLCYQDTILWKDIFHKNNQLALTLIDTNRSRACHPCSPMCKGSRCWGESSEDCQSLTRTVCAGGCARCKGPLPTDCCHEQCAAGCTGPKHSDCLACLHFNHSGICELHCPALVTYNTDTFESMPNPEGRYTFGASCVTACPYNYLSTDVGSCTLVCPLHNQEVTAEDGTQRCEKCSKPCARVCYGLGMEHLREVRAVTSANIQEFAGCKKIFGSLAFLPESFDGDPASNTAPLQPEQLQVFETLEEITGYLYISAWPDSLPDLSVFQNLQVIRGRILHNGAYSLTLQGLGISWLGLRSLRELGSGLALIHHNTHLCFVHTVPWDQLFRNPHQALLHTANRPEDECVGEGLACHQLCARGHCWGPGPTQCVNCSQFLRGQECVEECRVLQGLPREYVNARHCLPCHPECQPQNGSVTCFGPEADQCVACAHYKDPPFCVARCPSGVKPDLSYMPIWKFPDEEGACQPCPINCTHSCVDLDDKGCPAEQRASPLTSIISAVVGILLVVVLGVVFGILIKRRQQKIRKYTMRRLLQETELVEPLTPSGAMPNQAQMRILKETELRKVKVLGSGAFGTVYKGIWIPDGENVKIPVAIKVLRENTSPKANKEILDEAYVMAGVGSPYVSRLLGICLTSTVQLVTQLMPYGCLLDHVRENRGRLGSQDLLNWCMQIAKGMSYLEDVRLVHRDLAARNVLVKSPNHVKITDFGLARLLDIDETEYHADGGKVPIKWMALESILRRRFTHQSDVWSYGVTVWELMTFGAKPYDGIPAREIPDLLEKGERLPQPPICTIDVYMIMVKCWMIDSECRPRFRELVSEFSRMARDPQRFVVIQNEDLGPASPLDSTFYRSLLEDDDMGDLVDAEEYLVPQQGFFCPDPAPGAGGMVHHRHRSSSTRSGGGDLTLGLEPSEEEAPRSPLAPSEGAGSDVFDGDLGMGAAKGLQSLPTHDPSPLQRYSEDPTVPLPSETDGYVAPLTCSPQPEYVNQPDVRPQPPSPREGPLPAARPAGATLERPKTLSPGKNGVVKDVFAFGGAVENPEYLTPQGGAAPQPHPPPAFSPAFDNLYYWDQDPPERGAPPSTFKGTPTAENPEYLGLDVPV

[3] = SK-BR-3 cell growth inhibitors, pilot screen, 24 h, human (AID 572;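 active means viability at or below 10% of carrier control in both of two separate runs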;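 further: compound exposure lasted between 18 and 24 h rather than exactly 24 h; 100% = carrier-treated control wells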); conditions: SK-BR-3 viability, CellTiter-Glo luminescence, at 10 µM, stronger effect = lower value
[4] = HUVEC growth inhibition – cell-based, human, primary screen (AID 575;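 active means viability at or below 30% in both replicate assays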;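 further: 100% = median of untreated cell wells with 0.1% DMSO on each plate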); conditions: HUVEC proliferation, CellTiter-Glo luminescence, 72 h; at 10 µM; stronger effect = lower value
In short: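 Test system – primary HUVEC, no more than 12 passages · Dosing – one dose, 10 µM final, 0.1% DMSO · Times – 72 h treatment at 37 °C · Measured by – ATP-based CellTiter-Glo luminescent read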

[5] = growth inhibitors of H69AR lung tumor, primary screen, human, duplicate replicates (AID 580;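 active means viability at or under a set limit in both replicates, limit being median viability minus 3 SD, cut at about 48% in these data, passing the limit was not always enough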;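 further: 100% = mean luminescence of untreated wells and 0% = no signal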); conditions: H69AR lung tumor cells viability, ATP luminescence, 72 h; at 10 µM; stronger effect = lower value
[6] = reversal of MRP1-mediated doxorubicin resistance, pilot screen, H69AR cells, doxorubicin co-treatment (AID 601); conditions: CellTiter-Glo, 72 h, at 10 µM; for differential viability (reversal): stronger effect = higher value
[7] = 384-well plate pilot, post-Golgi transport modulator project, inhibition of yeast transport mutant growth (AID 636; in the data active means inhibition above about 31%); conditions: absorbance 615 nm, about 18 h, stronger effect = higher value
[8] = growth suppression of yeast trafficking mutant, preliminary HTS, modulators of trafficking downstream of Golgi apparatus project, 1536-format plate, OD 615 nm (AID 637; in the data active means inhibition above about 30%); conditions: yeast transport mutant growth, absorbance 615 nm, 18 h; stronger effect = higher value
[9] = H69AR cells + 2 uM doxorubicin, measured here: viability with 2 uM doxorubicin, stronger effect = lower value
[10] = H69AR cells, compound alone cytotoxicity

Row | Structure (SMILES) | viability [1] [%] | Her2 level [2] | viability [3] | viability [4] | viability [5] | differential viability (reversal) ([6]; H69AR cells + 2 uM doxorubicin) | viability [6, 9] [%] | viability [6, 10] [%] | inhibition [7] | inhibition [8]
1 | O=C(COC(=O)c1ccc(S(=O)(=O)Nc2ccccc2)cc1)NCCN1C(=O)CSC1=O | 107 | 108% (inactive) | 107% (inactive) | 100% (inactive) | 95.3% (inactive) | 9.27% (inactive) | 86 | 95.3 | -5.07% (inactive) | -3.93% (inactive)
2 | O=C(NCCCNC1CCCCC1)c1ccc(/C=N/O)nc1 | 84 | 96% (inactive) | 84% (inactive) | 92.4% (inactive) | 103% (inactive) | 4.55% (inactive) | 98.6 | 103 | -0.91% (inactive) | -5.71% (inactive)
3 | CCOC(=O)C(NC(=O)C1CCCN1C(=O)OCc1ccccc1)C(=O)OCC (stereo not given) | 104 | 94.5% (inactive) | 104% (inactive) | 98.2% (inactive) | 99.8% (inactive) | 3.49% (inactive) | 96.3 | 99.8 | -1.58% (inactive) | -1.77% (inactive)
4 | CNC(=O)c1ccc(N(Cc2ccccc2C)S(C)(=O)=O)cc1 | 98 | 102% (inactive) | 98% (inactive) | 102% (inactive) | 93.6% (inactive) | 0.93% (inactive) | 92.7 | 93.6 | -3.87% (inactive) | -2.95% (inactive)
5 | CCOC(=O)c1ccccc1NC(=O)CSc1nnc(COc2ccccc2C)n1C | 63 | 89% (inactive) | 63% (inactive) | 82.6% (inactive) | 78.7% (inactive) | 5.67% (inactive) | 73 | 78.7 | -3.08% (inactive) | -9.17% (inactive)
6 | OCCNCC(O)Cn1ccc2ccccc21 (stereo not given) | 118 | 94.5% (inactive) | 118% (inactive) | 107% (inactive) | 88.6% (inactive) | 0.01% (inactive) | 88.6 | 88.6 | -3.77% (inactive) | -0.16% (inactive)
7 | Cc1cc(NC(=O)CSc2nnc(COc3cccc(C)c3C)n2Cc2ccco2)no1 | 102 | 94% (inactive) | 102% (inactive) | 97.5% (inactive) | 104% (inactive) | 19.5% (inactive) | 85 | 104 | -4.59% (inactive) | -0.79% (inactive)
8 | O=C1CC(N2CCN(C3CCc4ccccc4C3)CC2)C(=O)N1c1ccccc1 (stereo not given) | 89.5 | 97.5% (inactive) | 89.5% (inactive) | 102% (inactive) | 91.6% (inactive) | 1.58% (inactive) | 90 | 91.6 | -1.95% (inactive) | 3.93% (inactive)
9 | O=C1NC(Cc2c[nH]c3ccccc23)C(=O)N1CCOc1ccccc1 (stereo not given) | 79.5 | 89% (inactive) | 79.5% (inactive) | 73.2% (inactive) | 94.4% (inactive) | 0.2% (inactive) | 94.2 | 94.4 | -2.76% (inactive) | -1.83% (inactive)
10 | Cc1cccc(OCCCc2c(C)n[nH]c2C)c1 | 102 | 118% (inactive) | 102% (inactive) | 121% (inactive) | 98.7% (inactive) | 20.4% (inactive) | 78.4 | 98.7 | 5.32% (inactive) | -8% (inactive)
11 | Cc1csc(SCc2nc3sc4c(c3c(=O)[nH]2)CCC4)n1 | 116 | 122% (inactive) | 116% (inactive) | 103% (inactive) | 87.8% (inactive) | 1.88% (inactive) | 86 | 87.8 | -6.16% (inactive) | 0% (inactive)
12 | O=C(c1ccco1)N1CCN(C(=O)c2cc3c(s2)-c2ccccc2OC3)CC1 | 91 | 113% (inactive) | 91% (inactive) | 107% (inactive) | 97% (inactive) | 2.87% (inactive) | 94.2 | 97 | 0.13% (inactive) | -1.64% (inactive)
13 | CCn1c(SCC(=O)Nc2nccs2)nnc1-c1ccncc1 | 101 | 63.5% (inactive) | 101% (inactive) | 87% (inactive) | 84.8% (inactive) | -2.34% (inactive) | 87.1 | 84.8 | -2.11% (inactive) | 2.7% (inactive)
14 | O=C(Cn1nnc(-c2cc(Cl)ccc2-n2cnnn2)n1)N1CCCc2ccccc21 | 116 | 99.5% (inactive) | 116% (inactive) | 95.7% (inactive) | 96.4% (inactive) | 9.45% (inactive) | 87 | 96.4 | -2.47% (inactive) | 10.8% (inactive)
15 | O=c1[nH]c2c(s1)C(c1ccco1)C1C3CCC(C3)C1S2 (stereo not given) | 100 | 80% (inactive) | 100% (inactive) | 113% (inactive) | 78.8% (inactive) | -10.5% (inactive) | 89.3 | 78.8 | -3.29% (inactive) | 2.73% (inactive)
16 | CCC(=O)Nc1ccc(NC(=O)c2cccc(OC)c2)nc1 | 94 | 92.5% (inactive) | 94% (inactive) | 101% (inactive) | 97.8% (inactive) | 7.67% (inactive) | 90.2 | 97.8 | 0.14% (inactive) | -6.56% (inactive)

Row | Structure (SMILES) | viability [1] [%] | Her2 level [2] | viability [3] | viability [4] | viability [5] | differential viability (reversal) ([6]; H69AR cells + 2 uM doxorubicin) | viability [6, 9] [%] | viability [6, 10] [%] | inhibition [7] | inhibition [8]
17 | Cc1ccc(S(=O)(=O)N2CCC(C(=O)N3CCC[C@H]3C(=O)NCc3ccccc3)CC2)cc1 | 117 | 103% (inactive) | 117% (inactive) | 101% (inactive) | 90.8% (inactive) | -5.42% (inactive) | 96.2 | 90.8 | -4.81% (inactive) | -0.66% (inactive)
18 | COc1ccc(C)cc1NC(=O)CSc1nnnn1Cc1ccccc1 | 83 | 96.5% (inactive) | 83% (inactive) | 82.1% (inactive) | 96.8% (inactive) | 6% (inactive) | 90.8 | 96.8 | -1.49% (inactive) | -2.62% (inactive)
19 | Cc1cc2c(cc(C(=O)NCc3cccnc3)n2Cc2ccc(Cl)cc2)o1 | 92 | 68.5% (inactive) | 92% (inactive) | 103% (inactive) | 98.2% (inactive) | -0.245% (inactive) | 98.5 | 98.2 | -1.45% (inactive) | -3.33% (inactive)
20 | CCNc1nc(NCC)n2c(SCc3nc4ccccc4c(=O)[nH]3)nnc2n1 | 100 | 112% (inactive) | 100% (inactive) | 106% (inactive) | 78.1% (inactive) | -9.12% (inactive) | 87.2 | 78.1 | -1.58% (inactive) | -0.66% (inactive)
21 | COCCn1c(=O)[nH]c2cc(C(=O)NCc3cccnc3)ccc2c1=O | 89.5 | 88.5% (inactive) | 89.5% (inactive) | 107% (inactive) | 97.9% (inactive) | 4.27% (inactive) | 93.6 | 97.9 | -7.57% (inactive) | 1.17% (inactive)
22 | c1ccc(CC2CCN(c3nc4ccccc4n4nnnc34)CC2)cc1 | 84 | 86% (inactive) | 84% (inactive) | 88.6% (inactive) | 81.5% (inactive) | 8.36% (inactive) | 73.2 | 81.5 | 0% (inactive) | 1.5% (inactive)
23 | Cn1c(=O)c2c(nc(SCC(=O)NCc3ccco3)n2C)n(C)c1=O | 116 | 98.5% (inactive) | 116% (inactive) | 87.1% (inactive) | 93.5% (inactive) | -0.15% (inactive) | 93.6 | 93.5 | -0.78% (inactive) | -4.76% (inactive)
24 | Cc1cc(=O)oc2ccc(OCC(=O)N3CCC(C)CC3)cc12 | 87 | 90% (inactive) | 87% (inactive) | 92.3% (inactive) | 96.3% (inactive) | 5.65% (inactive) | 90.7 | 96.3 | -1.05% (inactive) | 1.15% (inactive)
25 | COc1ccc(-c2nnc(SCC(=O)c3cc(C)n(Cc4cccs4)c3C)o2)cc1 | 99.5 | 114% (inactive) | 99.5% (inactive) | 90.9% (inactive) | 87.5% (inactive) | 1.84% (inactive) | 85.7 | 87.5 | 2.6% (inactive) | 18.2% (inactive)
26 | CN(C1CCCCC1)S(=O)(=O)c1ccc(NC(=O)c2ccco2)cc1 | 91.5 | 91.5% (inactive) | 91.5% (inactive) | 80.4% (inactive) | 99.3% (inactive) | 4.14% (inactive) | 95.1 | 99.3 | -5.26% (inactive) | -0.67% (inactive)
27 | O=C(COc1nnnc2ccccc12)N1CCCc2ccccc21 | 97 | 87% (inactive) | 97% (inactive) | 98.2% (inactive) | 98.3% (inactive) | 0.405% (inactive) | 97.9 | 98.3 | -4.8% (inactive) | 6.07% (inactive)
28 | CCOC(=O)N1CCN(c2ncnc3c2[nH]c2ccc(OC)cc23)CC1 | 97.5 | 79% (inactive) | 97.5% (inactive) | 72.4% (inactive) | 81.3% (inactive) | 3.37% (inactive) | 77.9 | 81.3 | -3.6% (inactive) | -5.65% (inactive)
29 | CC1=NC(Nc2nc(C)c3ccccc3n2)=NC(C)(C)C1 | 78.5 | 72.5% (inactive) | 78.5% (inactive) | 74.3% (inactive) | 62.4% (inactive) | -14.6% (inactive) | 77 | 62.4 | -0.39% (inactive) | -7.38% (inactive)
30 | CCOC(=O)/C=C1\SCC(=O)N1Cc1ccc(Br)cc1 | 112 | 94% (inactive) | 112% (inactive) | 79.5% (inactive) | 97.3% (inactive) | 3.96% (inactive) | 93.3 | 97.3 | -7.67% (inactive) | 4.13% (inactive)
31 | [O-][n+]1c2c(nn1-c1ccccc1Cl)-c1nonc1CC2 | 102 | 85% (inactive) | 102% (inactive) | 115% (inactive) | 105% (inactive) | 20% (inactive) | 85.5 | 105 | -5.54% (inactive) | -0.67% (inactive)

— PubChem BioAssay
